Measurements: ChEMBL document CHEMBL1158497, “Arylpyrrolizines as inhibitors of microsomal prostaglandin E2 synthase-1 (mPGES-1) or as dual inhibitors of mPGES-1 and 5-lipoxygenase (5-LOX)” (J Med Chem, 2009)
Activity calls are given as the source filed them. The calls are words filed in the database; no cut-off is given here.

How the values were obtained:
[1] = target: T1, Prostaglandin E synthase (Homo sapiens) (UniProt O14684); experiment: Inhibition of mPGES1 in IL1-beta treated human A549 cell microsomal membrane assessed as residual enzyme activity at 10 uM after 1 min by measuring PGE2 level using RP-HPLC method relative to control; assay type: microsomes; conditions: Microsome
T1 sequence (whole entry): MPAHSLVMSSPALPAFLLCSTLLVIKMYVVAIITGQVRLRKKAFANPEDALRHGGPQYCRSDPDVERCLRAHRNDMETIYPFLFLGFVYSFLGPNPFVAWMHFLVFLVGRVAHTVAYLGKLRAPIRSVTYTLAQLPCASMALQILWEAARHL
How it was run: (§1)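 Cell-free assay using microsomes from A549 cells as the PGE2 synthase source. Compounds were tested at four concentrations (10 μM, 1 μM, 100 nM, 10 nM; 1 nM where needed) in 0.1% DMSO vehicle. Read-out was PGE2 level as a percentage of vehicle control, n=3-5, with ANOVA and Tukey HSD versus vehicle.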

Prostaglandin E synthase [2] = target: T2, Prostaglandin E synthase (Homo sapiens, UniProt O14684); experiment: Inhibition of mPGES1 in IL1-beta treated human A549 cell microsomal membrane assessed as residual enzyme activity after 1 min by measuring PGE2 level using RP-HPLC method; assay type: microsomes, Microsome; how it was run: as §1
T2 sequence (O14684 whole entry): T1 sequence (whole entry)

[3] = target: T3, Prostaglandin G/H synthase 1 (Ovis aries) (UniProt P05979); experiment: Inhibition of ovine COX1 assessed as residual enzyme activity at 30 uM preincubated for 5 mins by measuring 12-HHT level using HPLC method relative to control
T3 sequence (whole entry): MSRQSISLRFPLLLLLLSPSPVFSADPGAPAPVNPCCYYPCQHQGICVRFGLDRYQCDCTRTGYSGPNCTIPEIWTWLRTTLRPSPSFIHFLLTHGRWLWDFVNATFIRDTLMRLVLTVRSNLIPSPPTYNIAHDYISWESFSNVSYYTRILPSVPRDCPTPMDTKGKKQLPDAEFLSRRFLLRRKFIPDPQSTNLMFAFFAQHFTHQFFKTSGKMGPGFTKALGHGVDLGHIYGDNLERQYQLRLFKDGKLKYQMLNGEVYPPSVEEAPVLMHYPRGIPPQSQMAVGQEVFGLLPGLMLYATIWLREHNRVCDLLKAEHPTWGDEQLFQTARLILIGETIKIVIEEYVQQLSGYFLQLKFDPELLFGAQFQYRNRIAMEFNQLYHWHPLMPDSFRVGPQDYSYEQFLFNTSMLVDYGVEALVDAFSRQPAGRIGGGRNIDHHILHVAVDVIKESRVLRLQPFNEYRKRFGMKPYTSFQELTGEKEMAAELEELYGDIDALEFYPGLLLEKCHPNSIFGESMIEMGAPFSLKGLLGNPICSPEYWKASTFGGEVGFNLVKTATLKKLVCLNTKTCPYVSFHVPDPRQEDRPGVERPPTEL
How it was run: (§2)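 Isolated COX-1 and COX-2 enzymes were each exposed to inhibitor at 30 μM in 0.1% DMSO vehicle. Activity was read as 12-HHT concentration as a percentage of vehicle control, n=3-5, with ANOVA and Tukey HSD versus vehicle.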

[4] = target: T4, Prostaglandin G/H synthase 2 (Homo sapiens) (UniProt P35354); experiment: Inhibition of human recombinant COX2 assessed as residual activity at 30 uM preincubated for 5 mins by measuring 12-HHT level using HPLC method relative to control; how it was run: as §2
T4 sequence (whole entry): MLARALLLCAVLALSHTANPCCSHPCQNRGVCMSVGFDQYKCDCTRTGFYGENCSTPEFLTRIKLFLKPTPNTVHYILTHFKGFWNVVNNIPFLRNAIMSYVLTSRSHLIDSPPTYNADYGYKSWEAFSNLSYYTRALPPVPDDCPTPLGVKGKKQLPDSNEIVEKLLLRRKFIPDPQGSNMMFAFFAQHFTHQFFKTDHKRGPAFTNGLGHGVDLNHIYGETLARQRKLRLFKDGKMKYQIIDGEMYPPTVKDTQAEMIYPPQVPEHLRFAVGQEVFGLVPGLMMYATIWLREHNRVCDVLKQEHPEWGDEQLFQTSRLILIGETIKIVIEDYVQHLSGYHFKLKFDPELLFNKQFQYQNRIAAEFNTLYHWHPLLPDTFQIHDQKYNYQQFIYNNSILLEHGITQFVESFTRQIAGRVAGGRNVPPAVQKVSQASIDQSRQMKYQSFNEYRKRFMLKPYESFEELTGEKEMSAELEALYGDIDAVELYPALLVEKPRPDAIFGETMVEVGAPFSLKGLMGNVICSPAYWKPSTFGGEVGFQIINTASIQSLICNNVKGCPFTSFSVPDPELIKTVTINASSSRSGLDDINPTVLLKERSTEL

[5] = Inhibition of 5-lipoxygenase in bovine polymorphonuclear leucocytes assessed as formation of LTB4 by HPLC method; assay type: cell-based; conditions: Bos taurus
Prostaglandin E synthase [6] = target: T2, Prostaglandin E synthase; experiment: Inhibition of mPGES1 in IL1-beta treated human A549 cell microsomal membrane assessed as blockade of PGH2 to PGE2 conversion after 1 min; assay type: microsomes, Microsome; how it was run: as §1
[7] = Inhibition of rat mPGES1

SMILES | Activity [1] | IC50 (Prostaglandin E synthase [2]) | Activity [3] | Activity [4] | IC50 [5] | IC50 (Prostaglandin E synthase [6]) | IC50 [7]
CCC1(CC)Cc2c(-c3ccccc3)c(-c3ccc(Cl)cc3)c(CC(=O)NS(C)(=O)=O)n2C1 | 38.5% | 5900 nM | – | – | – | – | –
CC1(C)Cc2c(-c3ccccc3)c(-c3ccc(Cl)cc3)c(CC(=O)O)n2C1 [LICOFELONE] | 44.9% | 6700 nM | 12.4% | 53.7% | 180 nM | 6000 nM | –
CC1(C)Cc2c(-c3ccccc3)c(-c3ccc(Cl)cc3)c(Cc3nnn[nH]3)n2C1 | 27.9% | 3900 nM | 37.4% | 46.5% | 500 nM | – | –
Cc1ccc(S(=O)(=O)NC(=O)Cc2c(-c3ccc(Cl)cc3)c(-c3ccccc3)c3n2CC(C)(C)C3)cc1 | 32.2% | 4800 nM | 8.6% | 13.6% | 260 nM | – | –
O=C(O)Cc1c(-c2ccc(Cl)cc2)c(-c2ccccc2)c2n1CCC2 | 65.3% | – | – | – | 1600 nM | – | –
CC1(C)Cc2c(-c3ccccc3)c(-c3ccc(C(F)(F)F)cc3)c(CC(=O)O)n2C1 | 56.1% | – | – | – | 310 nM | – | –
CC(C)c1ccc2c(c1)c(SC(C)(C)C)c(CC(C)(C)C(=O)O)n2Cc1ccc(Cl)cc1 | 22.5% | – | 19.5% | 56.7% | – | – | 3200 nM
CC1(C)Cc2c(-c3ccccc3)c(-c3ccc(Cl)cc3)c(CC(=O)NS(=O)(=O)c3ccccc3)n2C1 | 28.7% | 4500 nM | 25.8% | 43.4% | 250 nM | – | –
Cc1ccc(S(=O)(=O)NC(=O)CCc2c(-c3ccc(Cl)cc3)c(-c3ccccc3)c3n2CC(C)(C)C3)cc1 | 23.2% | 2100 nM | 29.2% | inactive | – | – | –

Further lines, results first:

Activity [1] | IC50 (Prostaglandin E synthase [2]) | Activity [3] | Activity [4] | IC50 [5] | IC50 (Prostaglandin E synthase [6]) | IC50 [7] | SMILES
47.4% | 7200 nM | 82.9% | inactive | – | – | – | CC1(C)Cc2c(-c3ccccc3)c(-c3ccc(Cl)cc3)c(CCC(=O)O)n2C1
20.8% | 1800 nM | – | – | 1900 nM | – | – | O=C(O)CCc1c(-c2ccc(Cl)cc2)c(-c2ccccc2)c2n1CCC2
42.1% | 6200 nM | 94% | 75.8% | – | – | – | CC1(C)Cc2c(-c3ccccc3)c(-c3ccc4ccoc4c3)c(CC(=O)O)n2C1
58.8% | – | – | – | 1500 nM | – | – | CC1(C)Cc2c(-c3ccccc3)c(-c3ccc([N+](=O)[O-])cc3)c(CC(=O)O)n2C1
63.1% | – | – | – | 230 nM | – | – | CC1(C)Cc2c(-c3ccccc3)c(-c3ccc(Cl)cc3)c(CC(=O)NS(C)(=O)=O)n2C1
53.8% | – | inactive | inactive | 180 nM | – | – | CC1(C)Cc2c(-c3ccccc3)c(-c3ccc(C(C)(C)C)cc3)c(CC(=O)O)n2C1
